Entries after “also recorded” stand apart in the source; their conditions may differ. Where two headings read alike, the source gives them in different places.
What was measured:
[1] = format: in vivo, human (healthy women)
[2] = Local tolerability: Visual Infusion Phlebitis; format: in vivo, human (healthy women)
Summary of the method: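 The investigator scored the infusion site on the Visual Infusion Phlebitis scale, from 0 (no signs) to 5 (advanced thrombophlebitis). Subjects were healthy women given a single i.v. infusion of test compound or placebo. Scoring was done on day 1 predose after catheter placement, at 0.5, 1, 2, 3, 4, 6, 8, 12, 24, 48 and 72 h postdose, and at the post-trial exam.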

[3] = Local tolerability: ultrasound of the arm veins; format: in vivo, human (healthy women)
Summary of the method: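 Arm veins were examined by ultrasound in healthy women. In the multiple-dose phase of part B, subjects had once-daily 30-min i.v. infusions of 240 mg test compound or placebo on days 8–14. Scans were done at readmission on day 7 and predose on days 9–14. After the day-14 dose they were repeated at 24, 48 and 72 h and at the final exam.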

[4] = Safety: treatment emergent adverse events, laboratory, vital signs, ECG; format: in vivo, human (healthy women); details: for Dose-dependent AEs or clinically significant findings in safety laboratory values, vital signs, ECG parameters: any of the dose groups
Summary of the method: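 Subjects were healthy women, aged 18–45 years, with BMI 18.0–28.0 kg/m². Part A gave single escalating i.v. doses (6 active, 2 placebo per cohort). Part B gave 240 mg i.v. on day 1 and once daily on days 8–14 (8 active, 4 placebo). AEs were categorized by nature, frequency, duration, severity, investigator-assessed causality and dose-dependence. Clinical laboratory, blood pressure, heart rate and 12-lead/Holter ECG were also recorded. Summaries are descriptive.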

[5] = Local tolerability: VAS assessment of pain at infusion site; format: in vivo, human (healthy women)
Summary of the method: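 Healthy women, aged 18–45 years, received single i.v. doses of HPβCD-formulated test compound (60-min infusion in 0.9% saline) or placebo. Pain was self-rated on a 100-mm line (0 = no pain, 100 = unbearable). Read-outs were maximum increase from baseline and area under the VAS-time curve.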

[6] = part A, single 120 mg i.v., 30-min infusion, N=6, mean ± SD
[7] = part A, single 240 mg i.v., 30-min infusion, N=6, mean ± SD
[8] = part A, single 480 mg i.v., 60-min infusion, N=6, mean ± SD
[9] = part A, single 720 mg i.v., 60-min infusion, N=6, mean ± SD
[10] = part A, single 960 mg i.v., 60-min infusion, N=6, mean ± SD
[11] = part B, single 240 mg i.v. day 1, 30-min infusion, N=8, mean ± SD
[12] = part A, letermovir total (N=30)
[13] = part B, multiple-dose letermovir
[14] = part A, single dose 120 mg (N=6)
[15] = part A, single dose 120 mg (N=6), listed as letermovir
[16] = part A, single dose 240 mg (N=6)
[17] = part A, single dose 480 mg (N=6)
[18] = part A, single dose 720 mg (N=6)
[19] = part A, single dose 960 mg (N=6)
[20] = part A, single dose, letermovir total (N=30)
[21] = part B, multiple dose 240 mg (No. 5)
[22] = part B, multiple dose 240 mg (No. 6)
[23] = part B, single dose 240 mg (N=8)

COc1cccc(N2CCN(C3=Nc4c(F)cccc4[C@H](CC(=O)O)N3c3cc(C(F)(F)F)ccc3OC)CC2)c1 [Letermovir]
AUC(0-inf) ([1]; female, human, plasma, intravenous, 240 mg, AUC0–∞ after a single dose, part B, 240 mg single dose): 27500 ng·h/mL | AUC ([1]; female, human, plasma, intravenous, 240 mg, AUCτ,ss, part B, 240 mg q.d., steady state): 33600 ng·h/mL | Tmax ([1]; female, human, plasma, iv, 120 mg): 0.5 h | Tmax ([1]; female, human, plasma, iv, 240 mg): 0.5 h | Tmax ([1]; female, human, plasma, iv, 480 mg): 1 h | Tmax ([1]; female, human, plasma, iv, 720 mg): 1 h | Tmax ([1]; female, human, plasma, iv, 960 mg): 1 h | AUC0–last/D [1, 6]: 0.11 ± 0.03 µg·h/mL/mg | AUC0–∞/D [1, 6]: 0.11 ± 0.03 µg·h/mL/mg | Cmax/D [1, 6]: 0.06 ± 0.01 µg/mL/mg | AUC0–last/D [1, 7]: 0.14 ± 0.04 µg·h/mL/mg | AUC0–∞/D [1, 7]: 0.14 ± 0.04 µg·h/mL/mg | Cmax/D [1, 7]: 0.07 ± 0.01 µg/mL/mg | AUC0–last/D [1, 8]: 0.22 ± 0.04 µg·h/mL/mg | AUC0–∞/D [1, 8]: 0.22 ± 0.04 µg·h/mL/mg | Cmax/D [1, 8]: 0.06 ± 0.01 µg/mL/mg | AUC0–last/D [1, 9]: 0.23 ± 0.03 µg·h/mL/mg | AUC0–∞/D [1, 9]: 0.23 ± 0.03 µg·h/mL/mg | Cmax/D [1, 9]: 0.05 ± 0.00 µg/mL/mg | AUC0–last/D [1, 10]: 0.26 ± 0.06 µg·h/mL/mg | AUC0–∞/D [1, 10]: 0.26 ± 0.06 µg·h/mL/mg | Cmax/D [1, 10]: 0.06 ± 0.01 µg/mL/mg | Tmax ([1]; part B, 240 mg q.d. i.v. day 14, 30-min infusion, N=5, median (minimum-maximum)): 0.50 (0.50–0.50) h | C0h (pre-dose analyte concentration) ([1]; part B, 240 mg q.d. i.v. day 14, N=5, mean ± SD): 193.2 ± 86.23 ng/mL | AUC0–last/D [1, 11]: 0.12 ± 0.02 µg·h/mL/mg | AUC0–∞/D [1, 11]: 0.13 ± 0.02 µg·h/mL/mg | Cmax/D [1, 11]: 0.06 ± 0.01 µg/mL/mg | Tmax ([1]; part B, single 240 mg i.v. day 1, 30-min infusion, N=8, median (minimum-maximum)): 0.50 (0.50–0.50) h | Dose proportionality of Cmax ([1]; single i.v. doses 120–960 mg): dose‐proportional increase; also recorded: approximately proportionally to the dose | Dose proportionality of total exposure AUC0–∞ (AUC0–last) ([1]; single i.v. doses 120–960 mg): slightly more‐than‐dose‐proportional increase; also recorded: more than dose proportional | Increase in exposure on dose-doubling ([1]; single i.v. doses 120–960 mg): threefold | VIP score ([2]; part A, one subject of 120 mg group, 4 h postinfusion, scale 0–5): 2 | VIP score ([2]; part A, one subject treated with 240 mg, 24 h postinfusion, scale 0–5): 1 | VIP score ([2]; part A, same subject of 120 mg group, 72 h postinfusion, scale 0–5): 1 | VIP score ([2]; part B, one letermovir-treated subject, predose day 14 until 72 h postdose): 1 | VIP score ([2]; part B, throughout the study, all participants except one): 0 | Ultrasound finding in infusion site arm ([3]; part A, one subject in letermovir-treated group, at follow-up): NCS abnormal finding | Ultrasound finding in infusion site arm ([3]; part B): no abnormal findings | Dose-dependent AEs or clinically significant findings in safety laboratory values, vital signs, ECG parameters [4]: No clinically significant findings | Dose-dependent AEs or clinically significant findings in safety laboratory values, vital signs, ECG parameters ([4]; listed as letermovir): No dose‐dependent AEs or clinically significant findings | Subjects with mild or moderate TEAEs ([4]; part A): 17 subjects | TEAE Vessel puncture site hematoma [4, 12]: 2 No. of subjects | TEAE Vessel puncture site pain [4, 12]: 4 No. of subjects | TEAE Vessel puncture site reaction [4, 12]: 2 No. of subjects | Treatment-related AE headache ([4]; part A, single-dose letermovir): 2 subjects | Treatment-related AE nausea ([4]; part A, single-dose letermovir): 2 subjects | Treatment-related AE vomiting ([4]; part A, single-dose letermovir): 2 subjects | Subjects reporting TEAEs ([4]; part A, single-dose letermovir (18/30)): 60% | Subjects reporting AEs possibly or probably related to treatment ([4]; part A, single-dose letermovir (eight subjects)): 26.7% | Subjects with mild or moderate TEAEs ([4]; part B): 6 subjects | Subjects reporting TEAEs ([4]; part B, letermovir (6/8)): 75% | Subjects with treatment-related AEs [4, 13]: five | Treatment-related AE dizziness [4, 13]: 2 subjects | Treatment-related AE headache [4, 13]: 2 subjects | General tolerability ([4]; single doses up to 960 mg and multiple once-daily 240 mg i.v.): generally safe and well tolerated | Discontinuations due to AEs ([4]; throughout the study): no discontinuations due to AEs | AUC (increase from baseline) of VAS-time curve, Mean (SD) [5, 14]: 2.74 (6.55) h*mm VAS | AUC (increase from baseline) of VAS-time curve, Median [5, 14]: 0.00 h*mm VAS | AUC (increase from baseline) of VAS-time curve, Range [5, 14]: 0.00–16.10 h*mm VAS | VAS maximum increase from baseline, Mean (SD) [5, 14]: 1.17 (2.40) mm VAS | VAS maximum increase from baseline, Median [5, 14]: 0.00 mm VAS | VAS maximum increase from baseline, Range [5, 14]: 0.00–6.00 mm VAS | AUC (increase from baseline) of VAS-time curve, Mean (SD) [5, 15]: 2.74 h*mm VAS | VAS maximum increase from baseline, Mean (SD) [5, 15]: 1.17 mm VAS | AUC (increase from baseline) of VAS-time curve, Mean (SD) [5, 16]: 0.83 (0.61) h*mm VAS | AUC (increase from baseline) of VAS-time curve, Median [5, 16]: 0.83 h*mm VAS | AUC (increase from baseline) of VAS-time curve, Range [5, 16]: 0.00–1.67 h*mm VAS | VAS maximum increase from baseline, Mean (SD) [5, 16]: 1.17 (0.75) mm VAS | VAS maximum increase from baseline, Median [5, 16]: 1.00 mm VAS | VAS maximum increase from baseline, Range [5, 16]: 0.00–2.00 mm VAS | AUC (increase from baseline) of VAS-time curve, Mean (SD) [5, 17]: 0.24 (0.42) h*mm VAS | AUC (increase from baseline) of VAS-time curve, Median [5, 17]: 0.00 h*mm VAS | AUC (increase from baseline) of VAS-time curve, Range [5, 17]: 0.00–1.02 h*mm VAS | VAS maximum increase from baseline, Mean (SD) [5, 17]: 0.5 (0.84) mm VAS | VAS maximum increase from baseline, Median [5, 17]: 0.00 mm VAS | VAS maximum increase from baseline, Range [5, 17]: 0.00–2.00 mm VAS | AUC (increase from baseline) of VAS-time curve, Mean (SD) [5, 18]: 0.39 (0.95) h*mm VAS | AUC (increase from baseline) of VAS-time curve, Median [5, 18]: 0.00 h*mm VAS | AUC (increase from baseline) of VAS-time curve, Range [5, 18]: 0.00–2.33 h*mm VAS | VAS maximum increase from baseline, Mean (SD) [5, 18]: 0.17 (0.41) mm VAS | VAS maximum increase from baseline, Median [5, 18]: 0.00 mm VAS | VAS maximum increase from baseline, Range [5, 18]: 0.00–1.00 mm VAS | VAS maximum increase from baseline, Mean (SD) ([5]; part A, single dose 720 mg (N=6), listed as letermovir): 0.17 mm VAS | AUC (increase from baseline) of VAS-time curve, Mean (SD) [5, 19]: 0.26 (0.64) h*mm VAS | AUC (increase from baseline) of VAS-time curve, Median [5, 19]: 0.00 h*mm VAS | AUC (increase from baseline) of VAS-time curve, Range [5, 19]: 0.00–1.57 h*mm VAS | VAS maximum increase from baseline, Mean (SD) [5, 19]: 0.67 (1.63) mm VAS | VAS maximum increase from baseline, Median [5, 19]: 0.00 mm VAS | VAS maximum increase from baseline, Range [5, 19]: 0.00–4.00 mm VAS | AUC (increase from baseline) of VAS-time curve, Mean (SD) [5, 20]: 0.89 (2.94) h*mm VAS | AUC (increase from baseline) of VAS-time curve, Median [5, 20]: 0.00 h*mm VAS | AUC (increase from baseline) of VAS-time curve, Range [5, 20]: 0.00–16.10 h*mm VAS | VAS maximum increase from baseline, Mean (SD) [5, 20]: 0.73 (1.36) mm VAS | VAS maximum increase from baseline, Median [5, 20]: 0.00 mm VAS | VAS maximum increase from baseline, Range [5, 20]: 0.00–6.00 mm VAS | VAS maximum increase from baseline, Mean (SD) ([5]; part A, single dose, letermovir total (N=30), listed as letermovir): 0.73 mm VAS | AUC (increase from baseline) of VAS-time curve, Mean (SD) [5, 21]: 24.58 (30.23) h*mm VAS | AUC (increase from baseline) of VAS-time curve, Median [5, 21]: 23.95 h*mm VAS | AUC (increase from baseline) of VAS-time curve, Range [5, 21]: 0.00–74.33 h*mm VAS | VAS maximum increase from baseline, Mean (SD) [5, 22]: 0.83 (0.41) mm VAS | VAS maximum increase from baseline, Median [5, 22]: 1.00 mm VAS | VAS maximum increase from baseline, Range [5, 22]: 0.00–1.00 mm VAS | VAS maximum increase from baseline, Mean (SD) ([5]; part B, multiple dose 240 mg (No. 6), listed as letermovir): 0.83 mm VAS | AUC (increase from baseline) of VAS-time curve, Mean (SD) [5, 23]: 0.00 h*mm VAS | AUC (increase from baseline) of VAS-time curve, Median [5, 23]: 0.00 h*mm VAS | AUC (increase from baseline) of VAS-time curve, Range [5, 23]: 0.00 h*mm VAS | VAS maximum increase from baseline, Mean (SD) [5, 23]: 0.00 mm VAS | VAS maximum increase from baseline, Median [5, 23]: 0.00 mm VAS | VAS maximum increase from baseline, Range [5, 23]: 0.00 mm VAS
